High-throughput results (PubChem BioAssay)
HIF activator – HIF pathway transcriptional activators, primary screen, cell-based, U2OS HRE-luciferase, luminescence; U2OS HRE-luciferase reporter; normalized: DMSO 0%, desferrioxamine 100%; activation, % at 7.5 µM (by protocol); 0.32% of 300,000 active;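 active = mean activation of at least 10% of the iron chelator positive control signal, with at least half of replicates also reaching 10%; inconclusive = mean and replicate majority disagree about reaching 10%; inactive = mean and most replicates under 10%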
AHR activator – AHR activators, primary screen, cell-based, luminescence, luciferase reporter, human; activation, % at 5 µM; AHR-responsive luciferase reporter cells; AID 2796, 2010; Aryl hydrocarbon receptor (Homo sapiens), P35869; 2.5% of 320,000 active; in the data active = activation above about 47%;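 note: 0% = vehicle wells and 100% = reference agonist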
SR-BI DiI-HDL act – activators of SR-BI mediated DiI-HDL uptake, primary screen, ldlA[mSR-BI] CHO cells, DiI fluorescence; 3 h; 100 = double the neutral-control signal; activation, % at 12.5 µM; 0.096% of 320,000 active;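 active = mean replicate activation of at least 60% and every replicate at or above 60%; inconclusive = mean or all-replicate condition met, but not both; inactive = mean below 60% and not all replicates reaching 60%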;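 note: 0% = median plate neutral-control signal and 100% = twice that signal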
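System: CHO ldlA[mSR-BI] cells / Medium: HEPES-buffered (25 mM, pH 7.4) F12 plus 0.5% BSA / Probe or stimulus: labelled HDL, 10 µg/mL / Doses: single compound concentration, delivered by pin transfer / Schedule: 3 h, 37 °C / Measured by: DiI fluorescence, bottom read / Measure: cell-associated DiI fluorescence as measure of HDL uptake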
SR-BI HDL uptake – inhibitors of SR-BI mediated HDL lipid uptake, primary screen, ldlA[mSR-BI] cells, fluorescence, single point; inhibition, % at 12.5 µM; AID 488896, 2010; 0.96% of 320,000 active; Scavenger receptor class B member 1 (Mus musculus), Q61009; ldlA[mSR-BI] CHO cells, DiI-HDL uptake fluorescence, 3 h;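 active = mean replicate inhibition of at least 70% and a set share of replicates each scoring 70 or more; inconclusive = meets just one of the two criteria; inactive = fails both criteria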;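 note: 0% = median of neutral control wells and 100% = median of positive control wells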
ABCB6 inh 2 – ABCB6 transporter inhibitors, primary screen, K562-ABCB6 cells, flow cytometry, MLPCN library; K562-ABCB6 porphyrin accumulation, 1 h; stronger effect = lower value; fluorescence ratio to DMSO, % at 10 µM; ATP-binding cassette sub-family B member 6 (Homo sapiens), Q9NP58; 0.19% of 360,000 active;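 active = fluorescence ratio to DMSO below 75%, the collection mean minus 3 SD; inconclusive = too few cells collected in the well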;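 note: signal is porphyrin accumulated inside mitochondria; 100% equals median channel fluorescence of DMSO control wells; lower ratio means ABCB6 inhibition with less porphyrin fluorescence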
Target sequence (Q9NP58 whole entry, looked up): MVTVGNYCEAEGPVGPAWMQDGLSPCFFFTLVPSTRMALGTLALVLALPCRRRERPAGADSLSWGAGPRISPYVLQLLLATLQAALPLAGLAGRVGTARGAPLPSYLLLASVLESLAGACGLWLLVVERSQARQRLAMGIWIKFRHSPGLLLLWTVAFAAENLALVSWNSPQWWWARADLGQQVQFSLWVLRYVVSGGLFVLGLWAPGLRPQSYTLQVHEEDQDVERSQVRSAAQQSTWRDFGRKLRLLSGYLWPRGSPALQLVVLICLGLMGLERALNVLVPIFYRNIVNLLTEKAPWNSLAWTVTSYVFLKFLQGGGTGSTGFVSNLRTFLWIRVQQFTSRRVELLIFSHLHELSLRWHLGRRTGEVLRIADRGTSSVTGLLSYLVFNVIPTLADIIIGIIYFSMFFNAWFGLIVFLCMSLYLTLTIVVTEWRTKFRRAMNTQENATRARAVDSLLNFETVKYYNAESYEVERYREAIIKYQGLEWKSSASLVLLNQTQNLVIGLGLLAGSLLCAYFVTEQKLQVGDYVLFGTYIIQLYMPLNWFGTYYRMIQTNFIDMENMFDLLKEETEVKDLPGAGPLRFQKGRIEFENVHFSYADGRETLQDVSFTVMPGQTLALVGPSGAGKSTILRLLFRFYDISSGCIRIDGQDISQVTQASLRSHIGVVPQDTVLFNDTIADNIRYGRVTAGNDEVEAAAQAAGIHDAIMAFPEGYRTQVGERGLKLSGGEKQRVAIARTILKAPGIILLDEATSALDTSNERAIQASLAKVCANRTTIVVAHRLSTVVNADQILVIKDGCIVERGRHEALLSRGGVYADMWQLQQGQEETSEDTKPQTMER
FXN GAA850 act – FXN promoter activators, primary screen, cell-based, luciferase luminescence, HEK293 lucGAA850; activation, % at 6 µM; HEK293 lucGAA850 FXN promoter luciferase reporter, 24 h; percent of 10 µM SAHA response; 0.56% of 360,000 active; AID 540364, 2011;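 active = activation above the average of all compounds screened plus 3 SD, cutoff fixed separately per campaign, cut at about 7.5% in these data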;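 note: 0% = DMSO wells and 100% = 10 µM SAHA wells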
DiI quencher – counter-screen for SR-BI lipid transfer inhibitors: DiI fluorescence quenchers. shares compounds with SR-BI HDL uptake. AC50, µM (highest dose often 35 µM), for the others: at the top dose activity change, negative = quenching. AID 540326. 20% of 470 active. cell-free DiI-HDL fluorescence quenching, 30 min;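 active = quenching, a falling signal, with AC50 below a set limit tied to the top valid dose, actives reach about 32 µM in these data; inconclusive = no clear call, values can overlap the other calls; inactive = rising signal, and the rest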
Numbers without * were called inactive; ? = inconclusive; . = no result shown. Sampled rows, rich in hits. Any-hit rate of the full collection: about 3.9%.

SMILES	HIF activator	AHR activator	SR-BI DiI-HDL act	SR-BI HDL uptake	ABCB6 inh 2	FXN GAA850 act	DiI quencher
CCOC(=O)N1CCN(C(=O)C2CCN(C(=O)Nc3ccccc3)CC2)CC1	.	-2.5	-73.6	73.6*	98.0	-1.3	-1.3%
COc1ccc(CCN2CC(C(=O)NCc3cc(C(C)C)no3)CCC2=O)cc1 (centres undefined)	-0.8	.	12.1	-12.1	98.0	1.1	-2.0%
COC(=O)c1cn(NC(=O)c2ccc(F)cc2)c(=O)c2ccccc12	0.9	-3.5	-11.9	11.9	100.0	1.2	.
COC(=O)c1ccccc1C(=O)c1c(C)cc(C)cc1C	.	.	.	.	103.0	.	.
Cn1c(C23CC4CC(CC(C4)C2)C3)n[nH]c1=S	-0.8	-2.3	35.0	-35.0	90.0	0.8	.
COc1cccc(NC(=O)C(C)NS(=O)(=O)c2ccc(Br)cc2)c1 (centres undefined)	0.1	0.0	-5.0	5.0	98.0	0.7	.
COc1ccc(NC(=O)C2CC(c3c(F)cccc3Cl)=NO2)cc1OC (centres undefined)	0.8	0.0	-22.1	22.1	96.0	1.4	.
O=C(COC(=O)CCC1CCCC1)NCc1ccc(Cl)cc1	-0.3	-0.6	12.1	-12.1	94.0	0.4	.
COc1cc(NC(=O)C2CC(c3c(F)cccc3Cl)=NO2)c(OC)cc1Cl (centres undefined)	-0.2	4.7	-82.2	82.2*	99.0	0.5	0.3%
COc1ccc(-c2cc(C(F)(F)F)n3nc(C(=O)Nc4cc(C)on4)cc3n2)cc1OC	.	1.7	-68.6	68.6	93.0	-0.3	.
Cc1cc(=O)oc2cc(OCC(=O)N3CCN(C(=O)C4COc5ccccc5O4)CC3)c(Cl)cc12 (centres undefined)	-0.5	-3.8	-79.8	79.8*	92.0	-2.7	-4.5%
COc1ccc(C2/C=C\CN(S(=O)(=O)c3ccc4ccccc4c3)CC(=O)N2Cc2ccc(F)cc2)cc1 (centres undefined)	-0.2	0.2	-48.3	48.3	93.0	1.8	4.3%
COc1ccc(C)cc1N(CC(=O)NC1CCCC1)C(=O)Cn1nnc(-c2ccc(C)o2)n1	-0.5	.	-76.5	76.5*	100.0	-1.6	-1.8%
COc1ccc(C(=O)OCc2ccc(C)cc2)cc1S(=O)(=O)N1CCOCC1	.	-0.3	-55.1	55.1	100.0	0.9	.
O=C(Nc1ncc(Cc2cccc(C(F)(F)F)c2)s1)c1ccc(-c2cccc([N+](=O)[O-])c2)o1	-0.1	-6.0	-51.4	51.4	85.0	-2.2	-10.0%
N#Cc1ccccc1S(=O)(=O)N1CCN(C(=O)C2CC(=O)N(c3ccc4c(c3)OCCO4)C2)CC1 (centres undefined)	.	2.1	0.8	-0.8	104.0	-1.1	-10.3%
CC(=O)c1ccc(N2CCN(C(=O)c3cc(-c4cccnc4)nc4ccc(Br)cc34)CC2)cc1	-0.4	5.6	-9.5	9.5	92.0	-3.3	-5.4%
CC(C)(C)OC(=O)N1CSC[C@H]1C(=O)NC[C@H](CC(=O)O)c1ccc(Cl)cc1	-22.6	8.5	-78.2	78.2*	96.0	0.1	-3.6%
CCOC(=O)N1CCN(CC(O)COC2CC(C)CCC2C(C)C)CC1 (centres undefined)	0.1	2.6	-77.8	77.8*	94.0	0.1	-4.3%
O=C(CN(C(=O)Cn1nnc(-c2ccc(F)cc2)n1)C1CCCC1)NC1CCCC1	.	-0.9	-93.9	93.9*	100.0	-1.0	-1.6%
COc1cc(OC)cc(C(=O)Nc2cccc(NC(=O)c3cc(OC)cc(OC)c3)n2)c1	-0.6	21.4	-81.9	81.9*	107.0	-4.3	5.7%
COc1c(Cl)c(=O)oc2ccc(Cl)cc12	.	.	.	.	103.0	-0.7	.
